Measured values from different studies.
ALOX12: Polyunsaturated fatty acid lipoxygenase ALOX12 (ALOX12, Homo sapiens, UniProt P18054)
PIK3C2A: Phosphatidylinositol 4-phosphate 3-kinase C2 domain-containing subunit alpha (PIK3C2A, Homo sapiens, UniProt O00443)

SMILES | target | test | system | conditions | measurement | value
C=C(C)[C@@H]1CCC(C)=C[C@H]1c1c(O)cc(CCC)cc1O | ALOX12 | enzyme activity in cells, inhibitor | PMNL | 10 µM | remaining activity | 110%
Cn1cc(-c2cccc(N3CCc4c(sc5c4CC(C)(C)C5)C3=O)c2CO)cc(Nc2ccncn2)c1=O | PIK3C2A | enzyme activity, inhibitor |  | 1 µM | inhibition | 0%
C#Cc1n[nH]c2c(-c3cn(C(C)c4ccccn4)c(=O)[nH]c3=O)cc(F)cc12 (stereo not drawn) | PIK3C2A | enzyme activity, inhibitor |  | 1 µM | inhibition | 8.9%
COc1cc(Nc2ncc(F)c(Nc3ccc4c(n3)NC(=O)C(C)(C)O4)n2)cc(OC)c1OC | Serine/threonine-protein kinase PLK4 (PLK4, Homo sapiens, UniProt O00444) | binding |  | 10 µM | inhibition | 100%
Cc1nn(C)cc1-c1nc2c(N3CCN(Cc4ccc(Cl)cc4)CC3)c(Cl)cnc2[nH]1 | Cyclin-dependent kinase 14 (CDK14, Homo sapiens, UniProt O94921) | binding, competition with immobilised ligand |  | 1 µM | remaining binding | 100%
CCN(CC)CCCC[C@H](NC(=O)[C@H](CC(C)C)NC(=O)[C@H](C)NC(=O)[C@H](Cc1ccccc1)NC(=O)c1ccc(C(C)(C)C)cc1)C(=O)N[C@@H](CO)C(=O)OC | Bromodomain-containing protein 1, bromodomain (BRD1, Homo sapiens, UniProt O95696) | thermal stability, DSF |  | 25 µM | ΔTm | 0.49 °C
COc1ncccc1-c1cnn2ccc(N3CCN(C(=O)OC(C)C)CC3)nc12 | Serine/threonine-protein kinase TAO2 (TAOK2, Homo sapiens, UniProt Q9UL54) | binding, competition with immobilised ligand |  | 1 µM | remaining binding | 64%
C#Cc1n[nH]c2c(-c3cn([C@@H](C)c4ccccc4)c(=O)[nH]c3=O)cc(F)cc12 | Mitogen-activated protein kinase 14 (MAPK14, Homo sapiens, UniProt Q16539) | enzyme activity, inhibitor |  | 0.1 µM | inhibition | 2.1%
Nc1ncc(-c2nc(N3CCOCC3)nc(N3CCOCC3)n2)c(C(F)F)n1 | cGMP-inhibited 3',5'-cyclic phosphodiesterase 3A (PDE3A, Homo sapiens, UniProt Q14432) | enzyme activity, inhibitor |  | 10 µM | remaining activity | 39.1%
Cn1cc(-c2cc(F)cc(N3CCn4c(cc5c4CCCC5)C3=O)c2CO)cc(Nc2ccc(N3CCN(C4COC4)CC3)cn2)c1=O | Phosphatidylinositol 3-kinase catalytic subunit type 3 (PIK3C3, Homo sapiens, UniProt Q8NEB9) | enzyme activity, inhibitor |  | 0.1 µM | inhibition | -1%
CC[C@H](C)[C@@H](C(=O)O[C@@H](CC(C)C)C(=O)N[C@@H](CC(C)C)C(=O)N[C@@H](C)/C=C/C(=O)N1C(=O)C=C(OC)[C@@H]1C)N(C)C | Falcipain-3 (FP3, Plasmodium falciparum 3D7, UniProt Q8IIL0) | enzyme activity, inhibitor, fluorescence |  | pH 6 | kinact/KI | 7030 M⁻¹ s⁻¹
CCCCCc1cc(O)c(C/C=C(\C)CCC=C(C)C)c(O)c1 | ALOX12 | enzyme activity in cells, inhibitor | PMNL | 10 µM | remaining activity | 152%
